Laboratory results: ChEMBL document CHEMBL1124473, “Synthesis and antiproliferative effects of novel 5'-fluorinated analogues of 5'-deoxy-5'-(methylthio)adenosine” (J Med Chem, 1989)
One block for each compound: values may come before it.

Assays:
L5178Y [1] = assay: Compound was evaluated for its ability to inhibit growth by 50% at 48 hr in L5178Y murine leukemia cells; type: functional, cell-based; conditions: Mus musculus
L1210 [2] = assay: Compound was evaluated for its ability to inhibit growth by 50% at 48 hr in L1210 murine leukemia cells; type: functional, cell-based; conditions: Mus musculus, L1210, 48 h
L1210 [3] = assay: Compound was evaluated for effect on polyamine pools in the L1210 murine leukemia cell lines by the inhibition of put at 200 uM; type: functional, Mus musculus
L1210 [4] = assay: Compound was evaluated for effect on polyamine pools in the L1210 murine leukemia cell lines by the inhibition of spermidine synthase at 200 uM; type: functional, Mus musculus
L1210 [5] = assay: Compound was evaluated for effect on polyamine pools in the L1210 murine leukemia cell lines by the inhibition of spermine synthase at 200 uM; type: functional, Mus musculus
L5178Y [6] = assay: Compound was evaluated for effect on polyamine pools in the L5178Y murine leukemia cell lines by the inhibition of put at 200 uM; type: functional, Mus musculus
L5178Y [7] = assay: Compound was evaluated for effect on polyamine pools in the L5178Y murine leukemia cell lines by the inhibition of spermidine synthase at 200 uM; type: functional, Mus musculus
L5178Y [8] = assay: Compound was evaluated for effect on polyamine pools in the L5178Y murine leukemia cell lines by the inhibition of spermine synthase at 200 uM; type: functional, Mus musculus
L5178Y [9] = assay: Inhibition of growth of L5178Y murine leukemia cell line in percent of control at 200 uM; type: functional, Mus musculus; design: scale not given: the % may be the effect or the level left
Summary of the method: (§1)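 Cultures in RPMI 1640 with 10% Nu Serum IV and HEPES/MOPS buffer, treated at 0 h with the listed concentration from DMSO stock diluted in serum-free medium. Cell number by electronic particle counting after 48 h, expressed as % of untreated control. Average of at least three separate experiments.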

L1210 [10] = assay: Inhibition of growth of L1210 murine leukemia cell line in percent of control at 200 uM; type: functional, Mus musculus; design: scale not given: the % may be the effect or the level left; summary of the method: as §1
[11] = molecular target: T1, S-methyl-5'-thioadenosine phosphorylase (Mus musculus, UniProt Q9CQ65); assay: Compound was evaluated for the inhibition of mouse liver MTA phosphorylase
T1 sequence (Q9CQ65 whole entry): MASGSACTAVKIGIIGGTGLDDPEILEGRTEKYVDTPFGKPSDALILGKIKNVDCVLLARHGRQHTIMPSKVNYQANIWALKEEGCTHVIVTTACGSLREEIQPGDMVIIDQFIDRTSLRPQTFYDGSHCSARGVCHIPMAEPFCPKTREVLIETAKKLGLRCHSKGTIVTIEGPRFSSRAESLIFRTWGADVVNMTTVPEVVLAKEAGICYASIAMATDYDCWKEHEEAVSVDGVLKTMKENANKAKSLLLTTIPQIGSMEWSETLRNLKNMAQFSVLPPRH
Summary of the method: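 Mouse liver enzyme, partially purified (acid precipitation, 65 °C heat step, DEAE-Sephacel). 0.1 mL reaction: 4 μmol potassium phosphate pH 7.4, 0.1 μmol DTT, 20 μg BSA, 50 nmol MTA, ~2 × 10^5 cpm [methyl-3H]MTA; 10 min, 37 °C. Stopped with charcoal/TCA; [3H]MTRP in supernatant counted by liquid scintillation.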

L1210 [12] = assay: Compound was evaluated for effect on polyamine pools in the L1210 murine leukemia cell lines by the inhibition of put at 600 uM; type: functional, Mus musculus
L1210 [13] = assay: Compound was evaluated for effect on polyamine pools in the L1210 murine leukemia cell lines by the inhibition of spermidine synthase at 600 uM; type: functional, Mus musculus
L5178Y [14] = assay: Compound was evaluated for effect on polyamine pools in the L5178Y murine leukemia cell lines by the inhibition of put at 60 uM; type: functional, Mus musculus
L5178Y [15] = assay: Compound was evaluated for effect on polyamine pools in the L5178Y murine leukemia cell lines by the inhibition of spermidine synthase at 60 uM; type: functional, Mus musculus
L5178Y [16] = assay: Compound was evaluated for effect on polyamine pools in the L5178Y murine leukemia cell lines by the inhibition of spermine synthase at 60 uM; type: functional, Mus musculus
L5178Y [17] = assay: Inhibition of growth of L5178Y murine leukemia cell line in percent of control at 60 uM; type: functional, Mus musculus; design: scale not given: the % may be the effect or the level left; summary of the method: as §1
L1210 [18] = assay: Inhibition of growth of L1210 murine leukemia cell line in percent of control at 600 uM; type: functional, Mus musculus; design: scale not given: the % may be the effect or the level left; summary of the method: as §1
L1210 [19] = assay: Compound was evaluated for effect on polyamine pools in the L1210 murine leukemia cell lines by the inhibition of spermine synthase at 600 uM; type: functional, Mus musculus

SMILES: Nc1ncnc2c1ncn2C1O[C@H](CI)[C@@H](O)[C@H]1O (stereo not given in full)
- IC50 (L5178Y [1]): 2 µM
- IC50 (L1210 [2]): 300 µM

- IC50 (L1210 [2]): 2 µM
SMILES: CSC(F)[C@H]1OC(n2cnc3c(N)ncnc32)[C@H](O)[C@@H]1O (stereo not given in full)
- IC50 (L5178Y [1]): 0.7 µM

- IC50 (L1210 [2]): 300 µM
- Ki [11]: 3.3 µM
SMILES: Nc1ncnc2c1ncn2C1O[C@H](CSCF)[C@@H](O)[C@H]1O (stereo not given in full)
- Activity (L1210 [3]): 0.62 nM/10e6
- Activity (L1210 [4]): 2.93 nM (10e6*cells)-1
- Activity (L1210 [5]): 0.6 nM (10e6*cells)-1
- Activity (L5178Y [6]): 0.41 nM (10e6*cells)-1
- Activity (L5178Y [7]): 2.47 nM (10e6*cells)-1
- Activity (L5178Y [8]): 1.32 nM (10e6*cells)-1
- IC50 (L5178Y [1]): 200 µM
- Control (L5178Y [9]): 45%
- Control (L1210 [10]): 67%

- IC50 (L1210 [2]): 600 µM
SMILES: CSC[C@H]1O[C@@H](n2cnc3c(N)ncnc32)[C@H](O)[C@@H]1O [METHYLTHIOADENOSINE]
- Activity (L1210 [12]): 3.64 nM (10e6*cells)-1
- Activity (L1210 [13]): 1.59 nM (10e6*cells)-1
- Activity (L5178Y [14]): 1.24 nM (10e6*cells)-1
- Activity (L5178Y [15]): 3.03 nM (10e6*cells)-1
- Activity (L5178Y [16]): 0.47 nM (10e6*cells)-1
- IC50 (L5178Y [1]): 60 µM
- Control (L5178Y [17]): 57%
- Control (L1210 [18]): 53%
- Activity (L1210 [19]): 0.2 nM (10e6*cells)-1
